# Only some compounds are listed: those with a hit (about 2.9% of all), similar ones and a draw of the others.
# FAS-TE inh: FAS thioesterase (human) inhibition; P49327; recombinant FAS-TE, OMFH fluorogenic substrate, fluorescence endpoint; inhibition, % at 15 µM; 360,000 tested, 0.67% active;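 active means compounds whose normalised, plate-corrected inhibition of enzyme fluorescence in the single-dose primary screen is 50% or more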;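 further: 0% = DMSO with enzyme and 100% = substrate without enzyme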
# CendR NRP1 mod: alters CendR peptide binding to human NRP-1; inhibition, % at 25 µM; O14786; 360,000 tested, 0.85% active; AID 602438; FAM-RPARPAR peptide binding to NRP-1, fluorescence polarization;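 active means inhibition or corrected inhibition above about 18%, plus a signal ratio from 0.5 to 1.5, limit read from the data, passing the limit was not always enough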
# ADAM10 inh: ADAM10 inhibition, QFRET primary screen | O14672 | recombinant ADAM10, EDANS/DABCYL FRET peptide cleavage, 3 h | inhibition, % at 7 µM | 370,000 tested, 0.62% active;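 active means inhibition above a per-campaign cutoff equal to the mean of compounds falling between control-based bounds plus 3 SD, cut at about 20% in these data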;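 further: 0% = DMSO wells while the 100% control is not disclosed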
# CaV13 FRET inh: Disruptors of the CACNA1D IQ motif to Ca2+-dependent inactivation inhibitor domain association, primary screening, Förster resonance energy transfer in intact living …; HEK cells, CFP/YFP FRET ICDI-IQ, plate reader, 10 min; percent FRET-ratio fall versus neutral wells; inhibition, % at 12.3 µM; 340,000 tested, 0.098% active; AID 743397;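 active means mean replicate inhibition of at least 30% and at least 1% of replicates passing that level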;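 further: 0% = median of the neutral control wells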
# ADAM17 inh: inhibitors of human ADAM17; P78536; recombinant ADAM17, EDANS/DABCYL FRET peptide cleavage; inhibition, % at 6.95 µM; 370,000 tested, 0.83% active; AID 720648;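 active means inhibition above the mean of compounds lying between control limits plus 3 SD, set per campaign, cut at about 8.5% in these data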;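 further: 0% = DMSO-only wells as the low control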
# Arr AP2 block: inhibitors of human beta-arrestin and AP2 interaction. inhibition, % at 10 µM. 340,000 tested, 0.31% active. FITC-arrestin peptide / GST-AP2 beads, flow cytometry; AP2 beta2 appendage carries R879A mutation;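 active means inhibition above a set limit, near 3 SD of compounds lacking own fluorescence, cut at about 54% in these data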;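 further: plate controls were DMSO wells for no effect and 5 µM unlabelled arrestin peptide for full effect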
#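 Assay system: GST-AP2 R879A bound to glutathione beads, E. coli-expressed; Medium: PBS with 0.05% Tween 20 and 0.1% BSA; Also added: fluorescein-tagged arrestin peptide at 50 nM final; Timing: 12 min plus 1 h, RT; Measured by: flow cytometry, FL1 (488/535 nm); Evaluation: percent drop in bead-associated FITC signal.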
# ADAM10 counter: counter-screen for ADAM17 exosite inhibitors: inhibitors of human ADAM10; recombinant ADAM10, EDANS/DABCYL FRET peptide cleavage, 3 h; shares compounds with ADAM17 inh; 2,900 tested, 47% active; inhibition, % at 6.95 µM;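 active means mean inhibition over the triplicate runs exceeds the activity threshold set in the earlier primary screen, cut at about 20% in these data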;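 further: 0% = DMSO wells and 100% = marimastat wells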
# ADAM17 confirm: human ADAM17 inhibition, confirmation | shares compounds with ADAM17 inh | recombinant ADAM17, EDANS/DABCYL QFRET peptide cleavage | inhibition, % at 6.95 µM | 2,900 tested, 65% active;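 active means mean inhibition across replicates above the hit cutoff set in the primary screen, cut at about 8.5% in these data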;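 further: 0% = DMSO wells and 100% = marimastat wells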
# Numbers without * were called inactive; i = inactive; x = no result given.
SMILES,FAS-TE inh,CendR NRP1 mod,ADAM10 inh,CaV13 FRET inh,ADAM17 inh,Arr AP2 block,ADAM10 counter,ADAM17 confirm
COc1ccc(NS(=O)(=O)c2ccc(OC)c(NC(=O)CCC3CCCC3)c2)cc1,36,0,18,-3,12*,15,20,12*
CC(=O)NC12CC3CC(C1)CC(C(=O)Nc1nc4ccc(F)cc4s1)(C3)C2,3,-10,-4,-3,8.6*,3,-2,2
Cc1ccc(CNC(=O)C(=O)NCC2OCCCN2S(=O)(=O)c2cccs2)cc1 (centres undefined),0,1,4,x,11*,22,-2,0
COc1ccc(CCC(=O)Nc2cc(Cl)ccc2N2CCN(C)CC2)cc1,x,x,9,-1,-4,x,x,x
CC(C)NC(=O)N(C)C[C@@H]1OCCCC[C@@H](C)Oc2ccc(NC(=O)Nc3ccc(F)cc3)cc2C(=O)N([C@H](C)CO)C[C@@H]1C,-3,-3,1,-4,1,x,x,x
COc1ccc(N2CCN(C(=O)CCC(=O)N3CCOc4ccc(Cl)cc43)CC2)cc1,8,0,11,-6,11*,18,29*,8
CC(=O)c1ccc(OCCCC(=O)N(CCC2=CCCCC2)c2c(N)n(Cc3ccccc3)c(=O)[nH]c2=O)cc1,11,-15,-6,-2,-2,-22,x,x
CSc1ccc(C(O)c2ncc(-c3cccc(OCc4ccccc4)c3)[nH]2)cc1 (centres undefined),13,-8,19,-5,9.3*,x,23*,11*
O=C(/C=C/c1ccccc1Cl)Nc1ccccc1,15,9,13,-13,2,2,x,x
CN(C(=O)CSc1nnc(C2CC2)n1-c1ccccc1)C1CCS(=O)(=O)C1 (centres undefined),-7,5,-1,-5,-4,1,x,x
Cc1cccc(-c2noc(-c3ccccc3C(=O)NCC3CCCO3)n2)c1 (centres undefined),-4,-5,2,-4,1,32,x,x
C[C@@H]1CC=C[C@H]2[C@H]1C(=O)N(Cc1ccccc1)[C@H]2c1ccc(-c2ccc(F)cc2)cc1F,28,9,-8,-11,-5,-6,x,x
Cc1cccc(NC(=O)C2(c3ccc([N+](=O)[O-])cc3)CCCC2)c1,28,7,-4,-4,9.3*,-8,10,7
C[C@H](NC(=O)c1nc[nH]c1C(=O)N[C@@H](Cc1ccccc1)C(=O)OCc1ccccc1)C(=O)OCc1ccccc1,17,14,16,15,11*,-8,33*,19*
COc1ccccc1NS(=O)(=O)c1cc(NC(=O)c2cccs2)ccc1N1CCCCC1,29,5,7,-5,4,8,x,x
C#CCN(C[C@@H]1[C@@H](OC(=O)Nc2c(C)noc2C)[C@@H](OC(=O)Nc2c(C)noc2C)Cn2c(=O)n(CCCCCC)c(=O)n21)S(=O)(=O)c1ccc(C)cc1,18,-6,7,-5,4,x,x,x
COC(=O)N/N=C/c1cc([N+](=O)[O-])cc(Br)c1O,-6,-9,18,-9,11*,3,6,4
CCc1nnc(NS(=O)(=O)c2ccc(NC(=O)c3ccc([N+](=O)[O-])s3)cc2)s1,-3,-16,4,-5,0,x,x,x
CC(NC(C)c1ccccc1Cl)C(=O)Nc1cccc(S(=O)(=O)N2CCCCC2)c1 (centres undefined),20,3,3,-4,11*,-9,16,10*
C=CCn1c(SCC(=O)Nc2ccccc2-c2ccccc2)nnc1-c1ccc(Cl)cc1,x,x,16,x,9.3*,x,22*,15*
C=CC[C@@H](CC(=O)N[C@@H](CO)Cc1ccccc1)C(=O)N[C@H](COC(=O)[C@H](CC=C)CC(=O)OC(C)(C)C)Cc1c[nH]c2ccccc12,15,1,18,-4,9.9*,-4,44*,23*
CCCc1ccc(Oc2c(-c3ccc(O)c(C)c3O)n[nH]c2C)cc1,-82,-8,5,-3,9.0*,27,6,8
COc1ccc(N2C(=O)CC2(/C=C/c2ccccc2OC)C(=O)NC2CCCC2)cc1 (centres undefined),17,8,4,-3,1,-2,x,x
O=C(NCCc1nc2ccccc2[nH]1)/C(=C/c1ccc(F)cc1)NC(=O)c1ccco1,-3,-3,4,-5,-1,-1,x,x
CC[C@@H]1C(c2cccc(Cl)c2)=NN(c2ccc(Br)cc2)[C@H]1C(=O)N1CCOC1=O,42,-8,x,x,x,23,x,x
SMILES,FAS-TE inh,CendR NRP1 mod,ADAM10 inh,CaV13 FRET inh,ADAM17 inh,Arr AP2 block,ADAM10 counter,ADAM17 confirm
CCOC(=O)C1=CCN(S(=O)(=O)c2ccccc2F)C1c1cccc(Br)c1 (centres undefined),18,6,13,-5,9.2*,x,17,9.5*
COc1ccc(N(C(=O)c2cccnc2)S(=O)(=O)c2ccc(F)cc2)cc1,7,-10,-12,4,-3,1,x,x
O=C(NCCc1ccccc1)OCc1cn(-c2cccc(C(F)(F)F)c2)nn1,x,x,5,x,2,x,x,x
CCc1cc(-c2nnn(-c3cc(C(C)C)ccc3C)c2CC)ccc1-c1cn(CCc2c[nH]c3ccccc23)nn1,20,-14,-5,-2,-1,x,x,x
COc1ccc(-c2noc(C3CCCN(C(=O)Nc4ccc(C)c(F)c4)C3)n2)cc1 (centres undefined),x,x,5,x,9.8*,x,18,9.2*
Cc1cccc(N2CCN(C(=O)c3ccc(CS(=O)Cc4ccc(Cl)cc4)o3)CC2)c1C (centres undefined),21,10,19,-8,11*,-11,18,12*
O=C(/C=C/c1ccc(Br)cc1)c1ccc(NC2=NCCCS2)cc1,7,-13,14,-21,8.8*,1,26*,13*
C[C@@H](NC(=O)c1nc[nH]c1C(=O)N[C@@H](Cc1ccccc1)C(=O)OC(C)(C)C)c1ccccc1,20,11,19,-5,10*,x,33*,14*
O=C(COC(=O)CNS(=O)(=O)c1cccc(Br)c1)Nc1ccccc1Sc1ccccc1,-7,-8,15,-17,9.9*,-4,27*,15*
C=C(C)Cn1c(SCC(=O)NN=Cc2c(O)ccc3ccccc23)nnc1-c1ccc(Br)cc1,x,x,-12,x,-5,x,x,x
O=C(/C=C/c1cccs1)N1CCC2(CC1)Oc1ccc(F)cc1C(=O)C21CC(c2ccccc2)=NO1 (centres undefined),25,2,4,-11,3,1,x,x
Cc1cccc(OCC(=O)Nc2ccc3c(c2)OCO3)c1C,10,-6,-2,-6,-2,6,x,x
COc1ccc(C[C@H]2CN3C(=NC[C@@H]3C)N2CCNC(=O)CCC2CCCCC2)cc1,-9,-12,18,-9,11*,-1,-11,-1

# Bioassay records from PubChem BioAssay.
